From PubChem BioAssay
Compounds with a hit are over-represented: about 3.5% of the library has one in this group of screens.
RGS4 inh – RGS4 inhibitors, primary screen, cell-based, HEK293 M3R inducible RGS4, calcium flux; B-score at 10 µM; Fluo-4 calcium flux; hits give high values; triggered by carbachol at its EC20; actives 0.45% (n = 310,000);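 active means B-score, a plate-corrected calcium signal, over three deviations above library mean, with baseline fluorescence within five deviations of library mean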;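 further: RGS4 expression induced by doxycycline in cells with stable M3 receptor; B-score is computed from the integrated fluorescence ratio over baseline after carbachol; higher B-score means a larger calcium signal and so more RGS4 inhibition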
Target sequence (P49798 whole entry, looked up): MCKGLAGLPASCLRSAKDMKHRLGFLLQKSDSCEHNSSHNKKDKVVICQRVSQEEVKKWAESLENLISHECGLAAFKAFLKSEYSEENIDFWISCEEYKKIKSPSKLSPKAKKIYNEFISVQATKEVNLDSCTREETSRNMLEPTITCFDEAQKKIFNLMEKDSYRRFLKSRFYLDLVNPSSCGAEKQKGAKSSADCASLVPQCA
MrgX1 agonist – agonists of human MrgX1 receptor, primary screen, HEK293 cells, Fluo-4 calcium flux. Mas-related G-protein coupled receptor member X1 (Homo sapiens), Q96LB2. Fluo-4 calcium fluorescence, agonist mode; hits give high values. B-score at 10 µM. actives 0.44% (n = 310,000). AID 588627, 2011;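 active means calcium response B-score plate-corrected fluorescence ratio at least 3 library SD, with starting fluorescence B-score inside 5 SD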
Target sequence (Q96LB2 whole entry, looked up): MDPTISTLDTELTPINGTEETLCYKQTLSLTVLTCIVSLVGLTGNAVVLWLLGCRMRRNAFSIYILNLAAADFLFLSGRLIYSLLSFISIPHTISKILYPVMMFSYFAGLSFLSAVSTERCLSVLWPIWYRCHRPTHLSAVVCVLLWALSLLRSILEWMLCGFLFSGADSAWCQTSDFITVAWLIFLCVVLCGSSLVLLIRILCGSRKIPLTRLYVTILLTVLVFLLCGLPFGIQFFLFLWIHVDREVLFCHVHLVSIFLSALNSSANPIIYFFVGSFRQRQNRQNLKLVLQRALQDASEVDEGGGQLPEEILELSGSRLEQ
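Material: MrgX1-expressing HEK293 cells / Dosing: compound as first of three additions / Incubation: overnight seeding, then 1 h dark dye loading / Signal: Fluo-4 NW calcium fluorescence / Evaluation: B-scored fluorescence response ratio / Benchmarks: positive and negative control wells on each plate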
RGS4 act – RGS4 potentiators or activators, primary screen, cell-based, HEK293 M3R inducible RGS4, calcium flux. carbachol calcium flux Fluo4; hits give low values. B-score at 10 µM. actives 0.92% (n = 310,000). AID 463111, 2010;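 active means B-score of the integrated calcium signal more than 4 SD below the library mean, with starting fluorescence not abnormally high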;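 further: negative B-score means reduced calcium response which marks RGS4 activation or potentiation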
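Material: M3R-expressing HEK293 line, RGS4 induced by doxycycline | Schedule: Overnight RGS4 induction, 30 min dye load 37 °C, 20 min compound RT | Measured by: Fluo4 fluorescence kinetic imaging of calcium | Read-out: Integrated calcium ratio converted to B score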
MrgX1 antagonist – antagonists of human MrgX1 receptor, primary screen, HEK293 cells, Fluo-4 calcium flux; Mas-related G-protein coupled receptor member X1 (Homo sapiens), Q96LB2; BAM8-22 antagonism; hits give low values; B-score at 10 µM; actives 1.3% (n = 310,000); AID 588676, 2011;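 active means calcium-response B-score plate-corrected more than 3 library SD below zero, starting fluorescence within 5 deviations, no agonist response on first addition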;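 further: peak minus trough fluorescence over baseline after final BAM8-22 challenge near maximal dose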
MrgX1 allo act – positive allosteric modulators of MrgX1, primary screen, HEK293 cells, Fluo-4 calcium flux; AID 588675, 2011; FDSS; hits give high values; B-score at 10 µM; Mas-related G-protein coupled receptor member X1 (Homo sapiens), Q96LB2; actives 0.63% (n = 310,000);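 active means plate-corrected calcium response at least 3 library SD above typical, normal starting fluorescence, not activating the receptor alone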;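 further: compound read alongside a low EC10 to EC30 dose of BAM8-22 agonist; peak minus trough fluorescence over baseline measured at the second addition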
MrgX1 antag conf – MrgX1 receptor antagonists, duplicate retest, confirmation, HEK293 cells, Fluo-4 calcium flux | actives 19% (n = 2,300) | BAM8-22 calcium flux; hits give low values | shares compounds with MrgX1 antagonist | remaining BAM8-22 calcium response % of control (hits give low values), % at 10 µM;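 active means remaining agonist calcium response no higher than 100% minus 3 SD of agonist-only control wells, with starting fluorescence near control levels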;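 further: agonist BAM8-22 given at a near maximal EC90 to ECmax level; peak minus minimum fluorescence divided by baseline after agonist addition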
HEK293 Ca flux – nonspecific calcium signal in parental HEK293, confirmation, counter-screen for MrgX1 antagonist project, parental HEK293 cells, Fluo-4 calcium flux | shares compounds with MrgX1 antagonist | Fluo-4 calcium fluorescence, FDSS | fluorescence ratio F(max-min)/F0 at 10 µM | actives 2% (n = 4,000) | AID 624111, 2012;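 active means duplicate-averaged calcium fluorescence ratio at least three times the standard deviation of buffer wells, a nonspecific response in parental cells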
HEK293 Ca counter – calcium response in parental HEK293 cells, primary screen, counter-screen for MrgX1 allosteric activator project, cell-based, Fluo-4 calcium flux, duplicate; shares compounds with MrgX1 antagonist; Fluo-4 fluorescence ratio; hits give high values; fluorescence ratio F(max-min)/F0 at 10 µM; actives 0.4% (n = 4,000);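 active means calcium fluorescence ratio, averaged over duplicates, at least 3 SD of the buffer-well ratio, meaning a nonspecific response in receptor-free cells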;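 further: untransfected parental HEK293 lacking MrgX1 used as counterscreen for MrgX1 allosteric activators; fluorescence change taken during the second addition on a kinetic imager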
HEK293 Ca cntr2 – calcium response in parental HEK293 cells, primary screen, counter-screen for MrgX1 agonist project, cell-based, Fluo-4 calcium flux, duplicate, agonist mode; actives 8.7% (n = 4,000); fluorescence ratio F(max-min)/F0 at 10 µM; AID 624115, 2012; Fluo-4 calcium fluorescence (FDSS); hits give high values; shares compounds with MrgX1 antagonist;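 active means calcium fluorescence ratio at least three times the spread of buffer wells, meaning a non-specific response in parental cells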
An asterisk follows results filed as active.

How did COC(=O)CCC(=O)Nc1cccc(Cl)c1 do in these assays?
RGS4 inh: inactive; MrgX1 agonist: inactive; RGS4 act: inactive; MrgX1 antagonist: -5.39*; MrgX1 allo act: inactive; MrgX1 antag conf: 83.8%*; HEK293 Ca flux: inactive; HEK293 Ca counter: inactive; HEK293 Ca cntr2: inactive

How did CC1(c2ccc(C#N)cc2)NC(=O)N(CC(=O)Nc2cc(S(=O)(=O)N3CCOCC3)ccc2Cl)C1=O (stereo not drawn) do in these assays?
RGS4 inh: inactive; MrgX1 agonist: inactive; RGS4 act: inactive; MrgX1 antagonist: -7.33*; MrgX1 allo act: inactive; MrgX1 antag conf: inactive; HEK293 Ca flux: inactive; HEK293 Ca counter: inactive; HEK293 Ca cntr2: inactive

What do the screens show for `COc1ccccc1CCC(=O)NCCCn1ccc2ccccc21`?
RGS4 inh: inactive; MrgX1 agonist: inactive; RGS4 act: inactive; MrgX1 antagonist: inactive; MrgX1 allo act: inactive

How did O=C(O)c1cccc(NC(=O)c2ccc3c(c2)C(=O)N(C2CCCCC2)C3=O)c1 do in these assays?
RGS4 inh: inactive; MrgX1 agonist: inactive; RGS4 act: inactive; MrgX1 antagonist: inactive; MrgX1 allo act: inactive

Results for O=c1c2ccccc2nc(CSc2nnnn2-c2ccccc2)n1-c1ccccc1Cl ?
RGS4 inh: inactive; MrgX1 agonist: inactive; RGS4 act: inactive; MrgX1 antagonist: inactive; MrgX1 allo act: inactive

How did CC1CCCN(S(=O)(=O)c2ccc3[nH]c4c(c3c2)CCCC4)C1 (stereo not drawn) do in these assays?
RGS4 inh: inactive; MrgX1 agonist: inactive; RGS4 act: inactive; MrgX1 antagonist: inactive; MrgX1 allo act: inactive

Results for CCNC(=S)Nc1ccc(Cl)cc1 ?
RGS4 inh: inactive; MrgX1 agonist: inactive; RGS4 act: inactive; MrgX1 antagonist: -6.03*; MrgX1 allo act: inactive; MrgX1 antag conf: inactive; HEK293 Ca flux: inactive; HEK293 Ca counter: inactive; HEK293 Ca cntr2: inactive

What do the screens show for `O=S(=O)(Nc1nc(-c2ccccc2)cs1)c1cccc(C(F)(F)F)c1`?
RGS4 inh: inactive; MrgX1 agonist: inactive; RGS4 act: inactive; MrgX1 antagonist: -7.42*; MrgX1 allo act: inactive; MrgX1 antag conf: inactive; HEK293 Ca flux: inactive; HEK293 Ca counter: inactive; HEK293 Ca cntr2: inactive

Results for Cc1ccc(S(=O)(=O)N2CCC(C(=O)OCC(=O)N3CCCC(C)C3)CC2)cc1C (stereo not drawn) ?
RGS4 inh: inactive; MrgX1 agonist: inactive; RGS4 act: inactive; MrgX1 antagonist: inactive; MrgX1 allo act: inactive

What do the screens show for `CCC(=O)Nc1nnc(S(=O)(=O)N(C)c2cc(C)cc(C)c2)s1`?
RGS4 inh: inactive; MrgX1 agonist: inactive; RGS4 act: inactive; MrgX1 antagonist: inactive; MrgX1 allo act: inactive

Results for Cc1ccc(N2C(=O)N(CC(=O)Nc3ccc(C)cc3Cl)C(=O)C2C)cc1 (stereo not drawn) ?
RGS4 inh: inactive; MrgX1 agonist: inactive; RGS4 act: inactive; MrgX1 antagonist: -10*; MrgX1 allo act: inactive; MrgX1 antag conf: 76.9%*; HEK293 Ca flux: inactive; HEK293 Ca counter: inactive; HEK293 Ca cntr2: inactive
